Data: ChEMBL document CHEMBL3813686, “Biologically Active Acetylenic Amino Alcohol and N-Hydroxylated 1,2,3,4-Tetrahydro-β-carboline Constituents of the New Zealand Ascidian Pseudodistoma opacum” (J Nat Prod, 2016)
Converted amounts (≈) assume the structure as drawn. The source made the active and inactive calls. The calls are words filed in the database; no cut-off is given here.

What was measured:
[1] = test system: Mycobacterium tuberculosis; test: Antibacterial activity against Mycobacterium tuberculosis BSG001 incubated overnight by microbroth-dilution method; format: functional
Summary of the method: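 M. tuberculosis H37Rv carrying a bacterial luciferase vector, grown 2 weeks at 37 °C (100 rpm) in Middlebrook 7H9 with ADC and glycerol. Assay medium was 7H9 without Tween or kanamycin. Compounds in DMSO were tested in doubling dilutions from 64 to 1 μg/mL, with untreated and DMSO controls, incubated overnight at 37 °C. Triplicate wells per concentration; three separate experiments.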

[2] = test system: Staphylococcus aureus; test: Antibacterial activity against Staphylococcus aureus XEN36 incubated overnight by microbroth-dilution method; format: functional
Summary of the method: (§1)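 Mueller Hinton broth cultures were grown overnight at 37 °C with shaking at 200 rpm. Inoculum was adjusted to approximately 5 × 10^5 cfu/mL final, confirmed by retrospective plating. Compounds were dissolved in DMSO and tested in doubling dilutions, with untreated and DMSO controls. Plates were incubated overnight at 37 °C. Each concentration was run in triplicate on three separate occasions.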

[3] = test system: Escherichia coli; test: Antibacterial activity against Escherichia coli ATCC 25922 incubated overnight by microbroth-dilution method; format: functional; summary of the method: as §1
[4] = test system: Escherichia coli; test: Antibacterial activity against Escherichia coli after 24 hrs by broth macrodilution method; format: functional
[5] = test system: Mycobacterium tuberculosis; test: Antibacterial activity against Mycobacterium tuberculosis H37Ra after 7 days by resazurin dye based fluorescence assay; format: functional; conditions: 168 h
[6] = test system: Escherichia coli; test: Antibacterial activity against Escherichia coli ATCC 25922 after 16 hrs by resazurin dye based fluorescence assay; format: functional; conditions: ATCC 25922, 16 h
[7] = test system: Staphylococcus aureus; test: Antibacterial activity against Staphylococcus aureus ATCC 25923 after 16 hrs by resazurin dye based fluorescence assay; format: functional; conditions: ATCC 25923, 16 h
[8] = test system: Mycobacterium tuberculosis; test: Bactericidal activity against Mycobacterium tuberculosis BSG001 incubated overnight by microbroth-dilution method; format: functional
Summary of the method: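 Broth microdilution on luciferase-tagged M. tuberculosis H37Rv in 7H9 medium without Tween or kanamycin, using DMSO-dissolved compounds at 64–1 μg/mL (doubling) and incubating overnight at 37 °C. 5 μL from the MIC wells went into 195 μL fresh medium and was incubated overnight at 37 °C. Dilutions were also plated. MBC was taken as at least a 3-log drop from the initial inoculum.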

[9] = test system: Staphylococcus aureus; test: Bactericidal activity against Staphylococcus aureus XEN36 incubated overnight by microbroth-dilution method; format: functional
Summary of the method: (§2)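 Broth from the MIC wells (standard microbroth dilution, ~5 × 10^5 cfu/mL in Mueller Hinton broth) was transferred into fresh medium and incubated overnight at 37 °C, then scored for growth. Cell dilutions were also plated. MBC was taken as a reduction of at least 3 logs from the initial inoculum.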

[10] = test system: Escherichia coli; test: Bactericidal activity against Escherichia coli ATCC 25922 incubated overnight by microbroth-dilution method; format: functional; summary of the method: as §2
[11] = test system: Plasmodium falciparum; test: Antiplasmodial activity against chloroquine-resistant Plasmodium falciparum FcB1/Columbia infected in erythrocytes assessed as inhibition of parasite growth after 48 hrs by 3H-hypoxanthine incorporation assay; format: functional, organism-based

C=CCCC#CC#CCCCCCCC[C@@H](CNC(=O)c1ccccc1)OC(=O)c1ccccc1
Activity [1]: inactive | Activity [2]: inactive | Activity [3]: inactive

CCCCC/C=C\C/C=C\CC/C=C/C[C@H](O)[C@H](C)N
MIC [4]: 360 µM (≈ 101 µg/mL)

C=CCCCCCC/C=C\C[C@H](O)[C@H](C)N
MIC [4]: 196 µM (≈ 44.2 µg/mL)

CCCCCCCCCCC[C@H](O)[C@H](C)N
MIC [5]: 33 µM (≈ 7.57 µg/mL) | MIC [6]: 33 µM (≈ 7.57 µg/mL) | MIC [7]: 33 µM (≈ 7.57 µg/mL)

C=CCCC#CC#CCCCCCCC[C@H](O)CN
MIC [1]: 85 µM | MIC [2]: 85 µM | MBC [8]: 64 µg/mL | MIC [3]: 170 µM | MBC [9]: 32 µg/mL | MBC [10]: > 128 µg/mL

N=C(N)NCCCCC1NCCc2c1n(O)c1cc(Br)ccc21 (configuration not stated)
MIC [1]: 106 µM | MIC [2]: 53 µM | MBC [8]: 106 µM | MIC [3]: 106 µM | MBC [9]: 53 µM | IC50 [11]: 3.8 µM | MBC [10]: 106 µM

CO[C@H]1/C=C/O[C@@]2(C)Oc3c(C)c(O)c4c(O)c(c(/C=N/N5CCN(C)CC5)c(O)c4c3C2=O)NC(=O)/C(C)=C\C=C\[C@H](C)[C@H](O)[C@@H](C)[C@@H](O)[C@@H](C)[C@H](OC(C)=O)[C@@H]1C [RIFAMPIN]
MIC [1]: 0.161 µg/mL | MIC [2]: 0.004 µg/mL | MBC [8]: 0.161 µg/mL | MIC [3]: 8 µg/mL | MBC [9]: 0.008 µg/mL | MBC [10]: 8 µg/mL
